Laboratory results taken from ChEMBL document CHEMBL2151035, “Diarylcyclopentendione metabolite obtained from a Preussia typharum isolate procured using an unconventional cultivation approach” (J Nat Prod, 2012).
Active and inactive are the calls of the source. The calls are words filed in the database; no cut-off is given here.

Experiments:
[1] = tested on: Radical scavenging activity; assay: Antioxidant activity assessed as DPPH free radical scavenging activity up to 30 uM after 30 mins; assay type: functional
Method in brief: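 Samples from 10 mM DMSO stocks were diluted in 2-propanol and mixed with DPPH in 2-propanol (40 uM solution as added). Controls were ascorbic acid (positive) and 2-propanol vehicle (negative). Plates were shaken and left for 30 min, then absorbance was read at 520 nm. Percent inhibition was calculated against control wells, in triplicate. IC50 is the concentration scavenging 50% of DPPH radicals.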

Staphylococcus aureus = assay: Antibacterial activity against methicillin-resistant Staphylococcus aureus up to 30 uM after 24 hrs; assay type: functional, organism-based
Klebsiella pneumoniae = assay: Antibacterial activity against Klebsiella pneumoniae up to 30 uM after 24 hrs; assay type: functional, organism-based
Aspergillus fumigatus = assay: Antifungal activity against Aspergillus fumigatus up to 30 uM after 48 hrs; assay type: functional, organism-based
[2] = tested on: Radical scavenging activity; assay: Antioxidant activity assessed as DPPH free radical scavenging activity after 30 mins; assay type: functional
Method in brief: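 Test samples taken up as 10 mM DMSO stocks, dissolved in 2-propanol. 50 μL of sample, or 2-propanol vehicle as negative control, mixed with 150 μL DPPH in 2-propanol (40 uM). Shaken, stood 30 min, absorbance read at 520 nm. Percent inhibition computed against control wells. Triplicates. IC50 taken as the concentration scavenging 50% of DPPH radicals. Ascorbic acid as positive control.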

Structure (SMILES)	Activity [1]	Activity (Staphylococcus aureus)	Activity (Klebsiella pneumoniae)	Activity (Aspergillus fumigatus)	IC50 [2]
COc1cc(C2=CC(=O)[C@@](C)(c3ccc(O)c(OC)c3)C2=O)ccc1O	inactive	inactive	inactive	inactive	–
O=C1O[C@H]([C@@H](O)CO)C(O)=C1O [ASCORBIC ACID]	–	–	–	–	5.6 µM
COc1cc(C)c(Oc2cc(C)cc(O)c2)c(O)c1	inactive	inactive	inactive	inactive	–
COc1cc(C)c(Oc2cc(C)cc(OC)c2O)c(O)c1	–	inactive	inactive	inactive	7.9 µM
COc1cc(C)c(Oc2cc(C)cc(O)c2O)c(O)c1	–	inactive	inactive	inactive	11.6 µM
